Experimental data published in ChEMBL document CHEMBL4257486, “A novel allosteric inhibitor that prevents IKKβ activation” (Medchemcomm, 2018).
Activity calls are given as the source filed them. The calls are words filed in the database; no cut-off is given here.

Tests used:
[1] = target: Epidermal growth factor receptor (Homo sapiens) (UniProt P00533); assay: Inhibition of human EGFR using poly[Glu:Tyr] (4:1) as substrate at 100 uM after 40 mins in presence of [gamma-33P-ATP] by scintillation counting analysis
Sequence of Epidermal growth factor receptor (Homo sapiens) (P00533 whole entry): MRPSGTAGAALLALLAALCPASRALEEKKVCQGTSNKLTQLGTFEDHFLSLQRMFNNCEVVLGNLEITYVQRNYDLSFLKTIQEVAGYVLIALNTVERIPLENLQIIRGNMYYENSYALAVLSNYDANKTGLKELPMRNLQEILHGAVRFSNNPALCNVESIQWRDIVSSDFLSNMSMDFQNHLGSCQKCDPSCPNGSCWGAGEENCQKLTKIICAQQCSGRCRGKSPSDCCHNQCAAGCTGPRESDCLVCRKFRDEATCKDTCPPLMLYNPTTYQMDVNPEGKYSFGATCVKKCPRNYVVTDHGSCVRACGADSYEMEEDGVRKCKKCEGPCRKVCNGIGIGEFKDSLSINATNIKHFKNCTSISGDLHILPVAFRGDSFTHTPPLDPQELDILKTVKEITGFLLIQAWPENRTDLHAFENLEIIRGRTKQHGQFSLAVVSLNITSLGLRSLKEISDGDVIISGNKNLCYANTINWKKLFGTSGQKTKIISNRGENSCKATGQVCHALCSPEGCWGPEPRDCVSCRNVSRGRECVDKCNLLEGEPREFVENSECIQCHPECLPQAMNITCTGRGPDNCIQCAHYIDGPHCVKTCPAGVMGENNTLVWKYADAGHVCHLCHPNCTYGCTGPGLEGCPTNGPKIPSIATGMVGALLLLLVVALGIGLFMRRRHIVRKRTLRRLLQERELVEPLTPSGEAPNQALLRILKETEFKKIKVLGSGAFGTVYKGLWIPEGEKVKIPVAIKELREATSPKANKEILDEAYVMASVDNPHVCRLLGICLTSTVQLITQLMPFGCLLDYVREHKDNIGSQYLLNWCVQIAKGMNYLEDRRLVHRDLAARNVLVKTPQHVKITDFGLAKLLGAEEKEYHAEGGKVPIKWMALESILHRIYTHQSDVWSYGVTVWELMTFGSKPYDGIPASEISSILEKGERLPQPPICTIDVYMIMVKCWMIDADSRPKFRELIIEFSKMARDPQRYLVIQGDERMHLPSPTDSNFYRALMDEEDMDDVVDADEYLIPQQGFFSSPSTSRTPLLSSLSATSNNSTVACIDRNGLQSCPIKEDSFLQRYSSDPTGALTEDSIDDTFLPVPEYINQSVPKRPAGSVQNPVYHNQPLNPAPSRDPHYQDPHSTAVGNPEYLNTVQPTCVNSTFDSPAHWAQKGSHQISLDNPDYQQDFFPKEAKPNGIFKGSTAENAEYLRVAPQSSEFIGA
In short: (§1)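 Radiometric [γ-33P]ATP assay (specific activity approx. 500 cpm/pmol) run by an outsourced service. Compound was added first from a 50x stock in DMSO, giving 2% DMSO final. Positive controls contained DMSO only; blanks used a reference inhibitor to set 0% activity. Reactions were started with MgATP mix, run 40 min at room temperature, and stopped with 3% phosphoric acid. They were spotted on P30 filtermat, washed in 75 mM phosphoric acid and methanol, and scintillation counted.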

[2] = target: T1, Inhibitor of nuclear factor kappa-B kinase subunit alpha (Homo sapiens) (UniProt O15111); assay: Inhibition of human IKKalpha using LDDRHDSGLDSMKDEEY as substrate at 100 uM after 40 mins in presence of [gamma-33P-ATP] by scintillation counting analysis; in short: as §1
T1 sequence (whole entry): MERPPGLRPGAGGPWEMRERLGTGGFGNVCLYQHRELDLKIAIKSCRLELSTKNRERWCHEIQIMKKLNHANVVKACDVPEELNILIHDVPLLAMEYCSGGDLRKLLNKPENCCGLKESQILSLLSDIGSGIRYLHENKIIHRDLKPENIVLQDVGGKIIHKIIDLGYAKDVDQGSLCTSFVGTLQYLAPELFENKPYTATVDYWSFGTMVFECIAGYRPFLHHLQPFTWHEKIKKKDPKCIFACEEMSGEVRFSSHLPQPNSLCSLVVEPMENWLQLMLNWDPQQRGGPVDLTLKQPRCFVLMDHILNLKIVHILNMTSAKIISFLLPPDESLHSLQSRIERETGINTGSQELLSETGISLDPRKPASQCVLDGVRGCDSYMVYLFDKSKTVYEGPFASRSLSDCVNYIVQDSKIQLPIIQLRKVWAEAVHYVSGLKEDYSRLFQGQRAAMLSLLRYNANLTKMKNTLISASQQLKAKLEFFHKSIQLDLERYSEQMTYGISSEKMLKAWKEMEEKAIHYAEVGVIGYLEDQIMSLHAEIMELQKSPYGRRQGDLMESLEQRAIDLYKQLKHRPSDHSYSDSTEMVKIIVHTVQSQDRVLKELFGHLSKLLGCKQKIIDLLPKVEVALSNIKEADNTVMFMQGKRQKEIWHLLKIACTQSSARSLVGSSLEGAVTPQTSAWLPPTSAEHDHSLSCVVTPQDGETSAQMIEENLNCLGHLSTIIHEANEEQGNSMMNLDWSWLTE

[3] = target: T2, Tyrosine-protein kinase JAK3 (Homo sapiens) (UniProt P52333); assay: Inhibition of human JAK3 using GGEEEEYFELVKKKK as substrate at 100 uM after 40 mins in presence of [gamma-33P-ATP] by scintillation counting analysis; in short: as §1
T2 sequence (whole entry): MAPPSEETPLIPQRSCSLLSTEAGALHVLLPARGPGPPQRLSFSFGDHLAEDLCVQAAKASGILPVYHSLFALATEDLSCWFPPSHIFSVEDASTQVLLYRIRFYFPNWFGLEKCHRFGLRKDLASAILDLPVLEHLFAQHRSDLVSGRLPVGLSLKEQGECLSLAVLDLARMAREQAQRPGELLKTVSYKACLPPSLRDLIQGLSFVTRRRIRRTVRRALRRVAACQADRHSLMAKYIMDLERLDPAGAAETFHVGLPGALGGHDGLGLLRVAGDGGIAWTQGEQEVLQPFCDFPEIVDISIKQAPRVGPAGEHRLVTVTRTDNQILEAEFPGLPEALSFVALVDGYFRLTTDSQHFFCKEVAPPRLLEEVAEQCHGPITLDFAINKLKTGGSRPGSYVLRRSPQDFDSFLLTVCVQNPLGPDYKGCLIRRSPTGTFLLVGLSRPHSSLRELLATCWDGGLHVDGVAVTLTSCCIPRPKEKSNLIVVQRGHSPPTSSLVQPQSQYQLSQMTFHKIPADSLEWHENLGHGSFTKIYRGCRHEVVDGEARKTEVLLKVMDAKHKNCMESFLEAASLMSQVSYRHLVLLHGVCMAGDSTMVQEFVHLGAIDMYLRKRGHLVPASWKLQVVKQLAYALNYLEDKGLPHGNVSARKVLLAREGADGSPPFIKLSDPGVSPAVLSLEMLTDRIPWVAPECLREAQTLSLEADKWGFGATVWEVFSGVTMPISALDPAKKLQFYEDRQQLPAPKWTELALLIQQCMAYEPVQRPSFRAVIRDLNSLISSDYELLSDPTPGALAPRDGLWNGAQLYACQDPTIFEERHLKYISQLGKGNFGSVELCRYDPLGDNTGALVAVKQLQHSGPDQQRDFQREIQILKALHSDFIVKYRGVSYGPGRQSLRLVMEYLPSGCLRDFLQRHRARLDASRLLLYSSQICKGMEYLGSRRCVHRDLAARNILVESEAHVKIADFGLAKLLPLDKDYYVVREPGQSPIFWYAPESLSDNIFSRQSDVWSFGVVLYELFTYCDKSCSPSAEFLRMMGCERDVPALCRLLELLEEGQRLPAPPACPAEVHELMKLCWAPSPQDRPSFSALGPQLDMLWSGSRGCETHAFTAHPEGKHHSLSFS

[4] = target: Tyrosine-protein kinase Lck (Homo sapiens) (UniProt P06239); assay: Inhibition of human Lck using KVEKIGEGTYGVVYK (Cdc2 peptide) as substrate at 100 uM after 40 mins in presence of [gamma-33P-ATP] by scintillation counting analysis; in short: as §1
Sequence of Tyrosine-protein kinase Lck (Homo sapiens) (P06239 2-509 limits assumed): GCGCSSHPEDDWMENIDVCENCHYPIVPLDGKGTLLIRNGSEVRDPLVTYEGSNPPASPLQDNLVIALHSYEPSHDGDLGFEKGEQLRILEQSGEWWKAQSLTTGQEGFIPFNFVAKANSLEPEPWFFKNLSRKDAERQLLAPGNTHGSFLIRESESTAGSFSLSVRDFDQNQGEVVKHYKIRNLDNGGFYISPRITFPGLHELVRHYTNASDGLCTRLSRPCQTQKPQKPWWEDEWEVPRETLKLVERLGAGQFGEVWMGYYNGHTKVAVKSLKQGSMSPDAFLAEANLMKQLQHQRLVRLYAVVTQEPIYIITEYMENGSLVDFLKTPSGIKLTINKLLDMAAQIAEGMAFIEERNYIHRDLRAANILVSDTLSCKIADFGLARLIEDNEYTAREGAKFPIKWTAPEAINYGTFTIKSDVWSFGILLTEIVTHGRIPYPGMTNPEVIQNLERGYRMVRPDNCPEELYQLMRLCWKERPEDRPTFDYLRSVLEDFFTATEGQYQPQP

[5] = target: Mitogen-activated protein kinase 1 (Homo sapiens) (UniProt P28482); assay: Inhibition of human MAPK1 at 100 uM after 40 mins in presence of [gamma-33P-ATP] by scintillation counting analysis; in short: as §1
Sequence of Mitogen-activated protein kinase 1 (Homo sapiens) (P28482 whole entry): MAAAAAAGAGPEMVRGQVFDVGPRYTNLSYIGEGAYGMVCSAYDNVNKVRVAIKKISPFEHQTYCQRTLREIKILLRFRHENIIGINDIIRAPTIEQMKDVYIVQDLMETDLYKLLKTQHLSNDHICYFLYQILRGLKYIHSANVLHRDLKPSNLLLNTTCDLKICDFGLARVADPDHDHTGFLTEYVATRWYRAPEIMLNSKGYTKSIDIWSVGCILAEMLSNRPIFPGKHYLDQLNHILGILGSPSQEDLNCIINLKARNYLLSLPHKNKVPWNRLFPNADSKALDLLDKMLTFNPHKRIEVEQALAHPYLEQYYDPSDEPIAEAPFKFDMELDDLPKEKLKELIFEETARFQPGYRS

[6] = species on record: Homo sapiens; assay: Inhibition of human PKA using LRRASLG (Kemptide) as substrate at 100 uM after 40 mins in presence of [gamma-33P-ATP] by scintillation counting analysis; in short: as §1
[7] = target: Protein kinase C alpha type (Homo sapiens) (UniProt P17252); assay: Inhibition of human PKCalpha at 100 uM after 40 mins in presence of [gamma-33P-ATP] by scintillation counting analysis; in short: as §1
[8] = target: Protein kinase C delta type (Homo sapiens) (UniProt Q05655); assay: Inhibition of human PKCdelta using ERMRPRKRQGSVRRRV as substrate at 100 uM after 40 mins in presence of [gamma-33P-ATP] by scintillation counting analysis; in short: as §1
Sequence of Protein kinase C delta type (Homo sapiens) (Q05655 whole entry, looked up): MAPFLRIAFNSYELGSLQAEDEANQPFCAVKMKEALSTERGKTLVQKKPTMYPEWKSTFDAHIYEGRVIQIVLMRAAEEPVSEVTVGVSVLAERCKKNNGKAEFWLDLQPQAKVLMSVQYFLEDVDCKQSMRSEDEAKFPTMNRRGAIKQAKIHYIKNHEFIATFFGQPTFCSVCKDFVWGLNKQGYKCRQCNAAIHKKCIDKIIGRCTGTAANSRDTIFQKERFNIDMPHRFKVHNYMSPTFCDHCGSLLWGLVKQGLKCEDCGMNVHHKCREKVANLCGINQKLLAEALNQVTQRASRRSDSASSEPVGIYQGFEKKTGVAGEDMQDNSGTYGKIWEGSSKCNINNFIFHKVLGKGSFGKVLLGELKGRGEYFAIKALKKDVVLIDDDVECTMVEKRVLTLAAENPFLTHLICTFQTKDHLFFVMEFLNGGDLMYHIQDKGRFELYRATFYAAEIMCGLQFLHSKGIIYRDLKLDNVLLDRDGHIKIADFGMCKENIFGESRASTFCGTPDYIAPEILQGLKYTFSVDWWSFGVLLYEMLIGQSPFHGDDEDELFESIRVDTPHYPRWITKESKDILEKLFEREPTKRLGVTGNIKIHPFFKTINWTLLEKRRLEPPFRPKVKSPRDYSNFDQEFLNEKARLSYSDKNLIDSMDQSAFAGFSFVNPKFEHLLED

[9] = target: Mitogen-activated protein kinase 14 (Homo sapiens) (UniProt Q16539); assay: Inhibition of human SAPK2a using myelin basic protein as substrate at 100 uM after 40 mins in presence of [gamma-33P-ATP] by scintillation counting analysis; in short: as §1
Sequence of Mitogen-activated protein kinase 14 (Homo sapiens) (Q16539 whole entry): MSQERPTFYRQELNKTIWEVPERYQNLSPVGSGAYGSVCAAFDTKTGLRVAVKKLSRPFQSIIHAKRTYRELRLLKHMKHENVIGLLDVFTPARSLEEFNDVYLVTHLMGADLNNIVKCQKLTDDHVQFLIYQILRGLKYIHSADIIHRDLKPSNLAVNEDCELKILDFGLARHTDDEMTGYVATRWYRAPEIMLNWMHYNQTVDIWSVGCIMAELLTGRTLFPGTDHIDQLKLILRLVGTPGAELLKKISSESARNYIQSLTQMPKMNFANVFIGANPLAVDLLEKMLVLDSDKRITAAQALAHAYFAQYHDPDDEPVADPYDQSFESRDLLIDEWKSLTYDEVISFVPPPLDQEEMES

- inhibition [1]: inactive
- inhibition [2]: inactive
- inhibition [3]: inactive
- inhibition [4]: inactive
- inhibition [5]: inactive
- inhibition [6]: inactive
- inhibition [7]: inactive
- inhibition [8]: inactive
- inhibition [9]: inactive
SMILES: CCOc1c(S(=O)(=O)NC2CC(C)(C)NC(C)(C)C2)ccc(Cl)c1Cl
